This note sets out measurements from ChEMBL document CHEMBL5346963, “Innovative Strategy toward Mutant CFTR Rescue in Cystic Fibrosis: Design and Synthesis of Thiadiazole Inhibitors of the E3 Ligase RNF5” (J Med Chem, 2023).

Activity calls are given as the source filed them. Unless noted, the rule behind the calls is not given here.

In series [1] the test system is CFBE41o-. The experiment in a line: Induction of apoptosis in human CFBE41o- cells assessed as increase in apoptosis at 100 uM incubated for 24 hrs by Hoechst 33342 and propidium iodide staining based analysis. The format is toxicity, cell-based. The gist of the method:
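Cells were plated at 10,000/well and treated after 6 h with compound (5, 20, 100 μM), VX-809 (1 μM), MG132 (50 μM) or DMSO for 24 h. Hoechst 33342 counted total nuclei and propidium iodide counted apoptotic nuclei, by high-content imaging. Means ± SEM; ANOVA with Dunnett test.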

The test system of series [2] is CFBE41o-. Kind of series: Antiproliferative activity against human CFBE41o- cells harbouring CFTR F508del mutant/HS-YFP at 5 uM incubated for 48 hrs. The format is toxicity, cell-based. The gist of the method: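 Cells plated at 5000/well and treated after 6 h with compound (5 μM) or DMSO. Cell-covered area was followed by the YFP signal over 48 h on a high-content imager. Means ± SEM, n = 6. Three independent experiments; ANOVA with Dunnett test.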

For series [3], the system named is CFBE41o-. The experiment in a line: Induction of autophagy in human CFBE41o- cells harbouring CFTR F508del mutant assessed as increase in number of autophagic vacuoles at 2 uM incubated for 3 hrs by confocal microscopy based analysis. The series is classed as functional, cell-based. The gist of the method: (§1)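 CFBE41o– F508del/HS-YFP cells (50,000/well) were treated 24 h with compound (5 μM), VX-809 (1 μM) or DMSO. SAR405 (2 μM) and torin1 (20 nM) were added near the end of incubation. Cells were then loaded with 50 μM MDC in PBS for 10 min at 37 °C, washed, and imaged. MDC spot number was normalized to control. n = 3; ANOVA with Dunnett test.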

For series [4], the system named is Cystic fibrosis transmembrane conductance regulator (Homo sapiens), P13569 [F508del]. Kind of series: Corrector activity at CFTR F508del mutant in human CFBE41o- cells transfected with RNF5 siRNA assessed as increase in CFTR mutant activity at 5 uM incubated for 24 hrs. The format is cell-based. The gist of the method: (§2)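 CFBE41o– F508del/HS-YFP cells were reverse-transfected with 50 nM (final) NT or RNF5 siRNA using lipofectamine 2000. Medium was changed next day, then compounds were given for 24 h at 37 °C. Readout was the YFP iodide-influx assay after forskolin (20 μM) plus VX-770 (1 μM) stimulation.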

The test system is the same in series [5]. The experiment in a line: Corrector activity at CFTR F508del mutant in human CFBE41o- cells assessed as decrease in accumulation of ubiquitylated CFTR at 5 uM incubated for 24 hrs in presence of VX-661/VX-445 by Western blot analysis. The series is classed as cell-based. The gist of the method: (§3)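 Confluent CFBE41o– F508del cells were treated 24 h, with MG-132 (10 μM) or DMSO in the last 4 h. Lysate (600 μg protein) was immunoprecipitated with rabbit anti-CFTR (2 μg, 1 h RT) and protein A/G beads, then eluted reducing. Samples ran on 4–15% gradient SDS-PAGE and were western blotted. Bands were read by chemiluminescence, with densitometry of ubiquitylated CFTR.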

For series [6] the test system is unchanged. The experiment in a line: Corrector activity at CFTR F508del mutant in human CFBE41o- cells assessed as increase in CFTR mutant activity at 5 uM in presence of VX-661/VX-445 incubated for 24 hrs. The series is classed as cell-based. An outline of the steps:
(§4)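 CFBE41o– cells stably expressing F508del-CFTR and HS-YFP were treated 24 h after seeding; DMSO and VX-809 (1 μM) served as controls. Cells were stimulated 25 min with forskolin (20 μM) plus VX-770 (1 μM). YFP was read for 2 s before and 12 s after iodide injection. Initial slope came from an exponential fit of the final 11 s. Three independent experiments.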

The test system is the same in series [7]. Kind of series: Corrector activity at CFTR F508del mutant in human CFBE41o- cells assessed as rescue of CFTR mutant at 5 uM incubated for 24 hrs in presence of VX661/VX-445 by Western blot analysis. The series is classed as cell-based.
In series [8] the test system is CFBE41o-. The experiment in a line: Induction of autophagy in human CFBE41o- cells harbouring CFTR F508del mutant assessed as increase in number of autophagic vacuoles at 5 uM incubated for 24 hrs by confocal microscopy based analysis. The format is functional, cell-based. An outline of the steps:
as §1

For series [9], the target named is Cystic fibrosis transmembrane conductance regulator (Homo sapiens, UniProt P13569, F508DEL). Kind of series: Corrector activity at CFTR F508del mutant in human CFBE41o- cells coexpressing HS-YFP incubated for 25 mins by microplate reader based analysis. The series is classed as cell-based. The gist of the method:
as §4

Series [10] deals with Cystic fibrosis transmembrane conductance regulator (Homo sapiens), P13569 [F508del]. Kind of series: Corrector activity at CFTR F508del mutant in human CFBE41o- cells assessed as appearance of CFTR mutant forms at 5 uM incubated for 24 hrs in presence of MG-132 by Western blot analysis. The format is cell-based. The gist of the method:
as §3

For series [11] the test system is unchanged. The experiment in a line: Corrector activity at CFTR F508del mutant in human CFBE41o- cells transfected with NT siRNA assessed as increase in CFTR mutant activity at 5 uM incubated for 24 hrs in presence of VX-661/VX-445. The format is cell-based. An outline of the steps:
as §2

Series [12] has the same test system. The experiment in a line: Corrector activity at CFTR F508del mutant in human CFBE41o- cells assessed as increase in CFTR mutant activity at 5 uM in presence of VX-809 incubated for 24 hrs. The series is classed as cell-based. An outline of the steps:
as §4

Series [13] shares this test system. The experiment in a line: Corrector activity at CFTR F508del mutant in human CFBE41o- cells transfected with NT siRNA assessed as increase in CFTR mutant activity at 5 uM incubated for 24 hrs. The series is classed as cell-based. The gist of the method: as §2
For series [14] the test system is unchanged. Kind of series: Corrector activity at CFTR F508del mutant in human CFBE41o- cells transfected with RNF5 siRNA assessed as increase in CFTR mutant activity at 5 uM incubated for 24 hrs in presence of VX-661/VX-445. The series is classed as cell-based. An outline of the steps:
as §2

Series [15] can be described thus: Aggregation property of the compound in PBS buffer at pH 7.5 by 1D 1H-NMR analysis. The series is classed as physicochemical. The gist of the method:
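Solubility by 1H 1D NMR and aggregation by WaterLOGSY at 298 K in PBS pH 7.5 with 1 μM ZnCl2, 1 mM DTT, 10% D2O, 1% DMSO-d6. Theoretical concentrations 20, 50 and 100 μM, with 200 μM 4-trifluoromethyl benzoic acid as internal reference. WaterLOGSY: mixing time 1.7 s, relaxation delay 2 s, 256 scans.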

The subject of series [16] is Cystic fibrosis transmembrane conductance regulator (Homo sapiens), P13569 [F508del]. Kind of series: Corrector activity at CFTR F508del mutant in human CFBE41o- cells assessed as increase in CFTR mutant activity at 5 uM in presence of VX-445 incubated for 24 hrs. The format is cell-based. An outline of the steps:
as §4

Cystic fibrosis transmembrane conductance regulator (Homo sapiens), P13569 [F508del], sequence (P13569 as listed by the source): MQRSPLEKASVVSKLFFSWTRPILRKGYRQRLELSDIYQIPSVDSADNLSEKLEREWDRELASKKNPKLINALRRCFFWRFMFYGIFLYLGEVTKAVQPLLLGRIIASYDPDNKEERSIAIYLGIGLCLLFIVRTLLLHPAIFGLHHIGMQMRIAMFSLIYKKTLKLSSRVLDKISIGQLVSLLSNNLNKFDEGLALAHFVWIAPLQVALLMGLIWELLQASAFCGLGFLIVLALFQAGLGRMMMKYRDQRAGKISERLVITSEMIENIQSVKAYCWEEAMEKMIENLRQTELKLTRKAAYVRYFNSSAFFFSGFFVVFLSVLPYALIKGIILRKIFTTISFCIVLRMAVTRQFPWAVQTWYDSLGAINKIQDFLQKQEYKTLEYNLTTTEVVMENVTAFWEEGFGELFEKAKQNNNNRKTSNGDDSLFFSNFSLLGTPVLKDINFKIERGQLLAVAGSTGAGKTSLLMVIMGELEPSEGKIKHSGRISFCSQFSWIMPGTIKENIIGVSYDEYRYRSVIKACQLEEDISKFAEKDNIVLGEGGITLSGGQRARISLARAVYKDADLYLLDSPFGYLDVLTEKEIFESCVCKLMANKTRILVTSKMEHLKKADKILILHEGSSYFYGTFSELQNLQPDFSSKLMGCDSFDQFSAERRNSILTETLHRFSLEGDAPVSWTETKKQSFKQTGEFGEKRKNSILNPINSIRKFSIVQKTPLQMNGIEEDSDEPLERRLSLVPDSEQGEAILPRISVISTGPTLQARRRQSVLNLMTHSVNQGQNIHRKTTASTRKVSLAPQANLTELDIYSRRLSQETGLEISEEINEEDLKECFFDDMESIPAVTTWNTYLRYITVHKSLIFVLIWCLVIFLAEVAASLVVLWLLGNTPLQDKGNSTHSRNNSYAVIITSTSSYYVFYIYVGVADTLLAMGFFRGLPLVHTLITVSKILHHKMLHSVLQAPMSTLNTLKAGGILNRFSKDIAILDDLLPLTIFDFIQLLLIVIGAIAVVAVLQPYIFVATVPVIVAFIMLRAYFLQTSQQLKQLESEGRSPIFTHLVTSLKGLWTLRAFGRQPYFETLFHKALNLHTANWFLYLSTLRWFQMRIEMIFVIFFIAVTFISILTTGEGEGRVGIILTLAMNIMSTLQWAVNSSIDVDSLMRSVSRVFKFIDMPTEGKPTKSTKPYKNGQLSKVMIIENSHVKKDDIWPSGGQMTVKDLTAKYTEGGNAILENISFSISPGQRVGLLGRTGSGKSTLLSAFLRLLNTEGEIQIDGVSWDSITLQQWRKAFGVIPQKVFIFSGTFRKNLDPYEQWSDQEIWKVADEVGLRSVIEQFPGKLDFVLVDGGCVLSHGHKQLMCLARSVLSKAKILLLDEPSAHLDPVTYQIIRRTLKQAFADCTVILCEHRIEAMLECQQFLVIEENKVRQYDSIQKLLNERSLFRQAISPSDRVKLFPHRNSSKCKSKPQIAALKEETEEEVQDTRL
Cystic fibrosis transmembrane conductance regulator, sequence (P13569 as listed by the source): as above

On to `Cc1ns/c(=N\C(=N\c2ccccc2)c2ccccc2)n1Cc1ccccc1Cl`, for which the Activity entry in the series on CFBE41o- [1] is “Toxic”; in the series with CFBE41o- [2], “Non-Toxic”.
With `C[C@@H]1COCCN1c1cc(=O)n2c(n1)N(Cc1cncc(Cl)c1)[C@H](C(F)(F)F)CC2`, in the series with CFBE41o- [3], the outcome was inactive.
With `COc1cccc(Cn2c(C)ns/c2=N\C(=N\c2ccccc2)c2ccccc2)c1`, the outcome in [4], in [10] and in series [14] was inactive. Also, the outcome (in [5]; in [6]; in [7]; with CFBE41o- [8]; in series [11]; in series [12]) was Active. The result in series [13] and in series [16] was Active. In [9], this compound returned an EC50 of 1.2 µM. Also, the Activity entry in the series on CFBE41o- [2] is listed as “Non-Toxic”; in series [15] it was “Not Active”.
With `Cc1ns/c(=N\C(=N\c2ccccc2)c2ccccc2)n1Cc1ccc(Br)cc1`, in the series on CFBE41o- [8], the outcome was Active. For the same compound, the Activity result in the series with CFBE41o- [2] was “Non-Toxic”.
Regarding `Cc1ns/c(=N\C(=N\c2ccccc2)c2ccccc2)n1-c1ccccc1`, the Activity entry in the series with CFBE41o- [1] is given as “Toxic”; in the series on CFBE41o- [2], “Non-Toxic”; in series [15], “Not Active”. Besides, the outcome with CFBE41o- [8] was inactive.
Regarding `Cc1ns/c(=N\C(=N\c2ccncc2)c2ccccc2)n1Cc1ccccc1`, the Activity result in [15] is recorded as “Not Active”.
As for `Cc1ns/c(=N\C(=N\c2ccccc2)c2ccccc2)n1Cc1ccccc1N`, the Activity result is on record as “Toxic” in the series with CFBE41o- [1], “Non-Toxic” in the series on CFBE41o- [2] and “Not Active” in [15].
As for `CNc1cccc(Cn2c(C)ns/c2=N\C(=N\c2ccccc2)c2ccccc2)c1`, the result in the series on CFBE41o- [8] was Active. In the series with CFBE41o- [2], the Activity result is reported as “Non-Toxic”.
As for `Cc1ccc(Cn2c(C)ns/c2=N\C(=N\c2ccccc2)c2ccccc2)cc1`, the Activity result with CFBE41o- [2] is “Non-Toxic”.
In the case of `Cc1ns/c(=N\C(=N\c2ccccc2)c2ccncc2)n1Cc1ccccc1`, the outcome in the series with CFBE41o- [8] was inactive. The Activity result was “Non-Toxic” with CFBE41o- [2] and “Not Active” in series [15].
With `Cc1ns/c(=N\C(=N\c2ccccc2)c2ccccc2)n1Cc1cccc(O)c1`, the Activity result with CFBE41o- [1] was “Toxic”; in the series with CFBE41o- [2], “Non-Toxic”; in series [15], “Not Active”. In series [9], a half-maximal effect (EC50) was put at 1.6 µM.
In the case of `CCOc1cccc(Cn2c(C)ns/c2=N\C(=N\c2ccccc2)c2ccccc2)c1`, in the series with CFBE41o- [2], the Activity entry is reported as “Non-Toxic”.
As to `Cc1ccccc1Cn1c(C)ns/c1=N\C(=N\c1ccccc1)c1ccccc1`, the Activity entry in the series on CFBE41o- [2] is “Non-Toxic”.
